Data on one compound can be found in ChEMBL document CHEMBL4425127 (J Med Chem, 2016).

The structures appear in SMILES notation. The source made the active and inactive calls. No cut-off for these calls is given here.

This assay concerns Neuraminidase (Influenza A virus (strain A/Udorn/307/1972 H3N2)), P0DOF9 [E119V,I222L]. The assay can be described thus: Binding affinity to zanamivir/oseltamivir resistant recombinant Influenza A virus (A/Moscow/10/99(H3N2)) Neuraminidase N2 E119V/I222L double mutant expressed in baculovirus infected insect cells at 100 to 1000 nM measured up to 160 sec by surface plasmon resonance analysis. The essentials: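 NA covalently immobilised on CM5 chip by amine coupling. Analyte passed over at several concentrations in running buffer. BSA served as negative control protein. Constants from a steady-state affinity model; triplicate experiments.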
(In general: In SPR one partner is held on a chip, and binding of the other changes the refractive index at the surface.)

Consider `COCCOCCOCCOCCOCCOCCOCCOCCOCCOCc1cn(CC(Cn2cc(COCCOCCOCCOCCOCCOCCOCCOCCOCCOC)nn2)(Cn2cc(COCCOCCOCCOCCOCCOCCOCCOCCOCCOC)nn2)Cn2cc(COCCOCCOCCOCCOCCOCCOCCOCCOCCOC)nn2)nn1`, for which the result was inactive.
